The source of these data is the EternaBench riboswitch data.

This series concerns MS2 coat protein. Kind of series: apparent Kd, MS2 coat protein; higher = weaker binding; RNA-MaP array; FMN 200 µM where present. An outline of the steps: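 Stalled E. coli RNA polymerase produced the designs on Illumina sequencing-chip clusters. SNAP-549-labelled MS2 coat protein was added from 0.7 or 1.5 nM, doubling to 3 µM, without and then with constant ligand, in 100 mM Tris-HCl pH 7.5, 80 mM KCl, 4 mM MgCl2, BSA, DTT, yeast tRNA and Tween-20. The apparent Kd is the median of filtered per-cluster fits of green signal normalised to red-channel RNA signal and control-cluster median Fmax.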

The mark [1] stands for this setting: designed as: ON switch for flavin mononucleotide, no ligand.
Setting [2] is: ligand present: flavin mononucleotide, designed as: ON switch for flavin mononucleotide.
Where [3] appears, read: designed as: OFF switch for flavin mononucleotide, no ligand.
The mark [4] stands for this setting: ligand present: flavin mononucleotide, designed as: OFF switch for flavin mononucleotide.

One may read the apparent Kd as a dissociation constant that holds for the conditions of the assay.

Turning to “CCUUGAUAAUAUCUUCACAUGAGGAUCACCCAUGUCGCUCGACAGGAUAUAUUUGAUUUGUUUAAGUAGAAGGGUCGCAGAUUC”, the “apparent Kd” value came to 0.123 µM under setting [1] and 0.111 µM under setting [2].

On to “GUGUAGAUAUCAGGAUAUCUAUUUCCUACAUGAGGAUCACCCAUGUAGAUGAUCACCCAUGUAAAGGAGAAGGGAUGUCUAUAC”, for which the “apparent Kd” value worked out at 0.163 µM under setting [1] and 0.138 µM under setting [2].

Regarding “AAAAAGUCAGGAUAUCGGAAAAAAAAAAAAAAAAAAAAAAACGAGAAGGGACAUGAGGAUCACCCAUGUAAAAA”, the “apparent Kd” value under setting [3] came to 0.0558 µM and the “apparent Kd” value under setting [4] turned out to be 0.0682 µM.

For “AUAUUUAUUUAGAAGGACAUGAGGAUCACCCAUGUCGCUGGGCGCGGGAAACCGUGCCCGGCCAUGUAGGAUAUAGGUAGAUAU”, the “apparent Kd” value by setting is: under setting [3], 0.0142 µM; under setting [4], 0.0122 µM.

As to “UGUCGGAGCAGAGGAUAUUACAUGAGGAUCACCCAUGUAUGAACCAAUAGCUGGAAUCAGCAAUGUAAGAAGGCUGCUCCGACA”, the “apparent Kd” value came out at 0.0175 µM under setting [3] and 0.167 µM under setting [4].

On to “UUAGGACAAGCAGGAUAUGUAACAUGAGGAUCACCCAUGUUGAGACUUUGGCACUCCUACAUGCAGCAGAAGGGCUUCAAACCU”, for which the “apparent Kd” value stood at 0.0297 µM under setting [3] and 0.0664 µM under setting [4].

As to “UGAUCACAUGAGGAUCACCCAUGUCAGGAUAUCGUCACUGGAGCUUCGGCUCCAGUGACGAGAAGGGAUAUAAU”, the “apparent Kd” value is, setting by setting: under setting [3], 0.0915 µM; under setting [4], 0.197 µM.

As to “GGAGCACACAUUAACAUGAGGAUCACCCAUGUCAAAAGACAUGAGGAUAUGGAUACGAAAAGGAUCCAGAAGGCAUGGUGCUCC”, the “apparent Kd” value under setting [1] was 0.693 µM and the “apparent Kd” value under setting [2] was 0.0725 µM.

For the sequence “UUGAAGAUAGGAUAUACGAGGAGAGGAGAGAGAAGGUGAGGACAUGAGGAUCACCCAUGUAGAAGGAUCAGGAA”, the “apparent Kd” value under setting [3] amounted to 0.0815 µM and the “apparent Kd” value under setting [4] is 0.0625 µM.

As for “UUGUGAGAGCAGGAUAUCUUAUUUUUUUUUUGUGGAGAAGGGCUGACAUGAGGAUCACCCAUGUGGUCCUAGAU”, the “apparent Kd” value under setting [3] turned out to be 0.0284 µM and the “apparent Kd” value under setting [4] was determined as 0.0335 µM.

With “CCCGCUGCUGUGAGGAUAUGCCUGUGGGUGCGUGGGUAGAAGGCACAUGAGGAUCACCCAUGUCCUGCGGCUCC”, the “apparent Kd” value reads like this: under setting [3], 0.366 µM; under setting [4], 0.244 µM.

As for “AGUGGUGAGCAAGGAUAUCGCCACUGCGUGACCUCACAACGGAUACAUGAGGAUCACCCAUGUGGCGAGAAGGUGCGGGAACGG”, the “apparent Kd” value was found to be 0.0281 µM under setting [3] and 0.0369 µM under setting [4].

With “UUCAGCUCGUGAGGAUAUACAUGUGCUGGAAACAGCACUAAAGUUUUCACAUGAGGAUCACCCAUGUAGAAGGCACGAGCUGAG”, the “apparent Kd” value is, setting by setting: under setting [3], 0.0156 µM; under setting [4], 0.0345 µM.

Regarding “GAAGCAGAUCAGAAGGACAACGUAGUUUCUGGCUUGGUGGCCCUCGUUUGUAGGAUAUGAUCUAACAUGAGGAUCACCCAUGUG”, the “apparent Kd” value reads like this: under setting [1], 0.0532 µM; under setting [2], 0.0117 µM.

For “GCGCUGCGAGGAUAUACAUGAGGAUCACCCAUGUGUCGGCAGCCAUGCUAGUACAAAUGUAGAAGGCGCGUAAA”, the “apparent Kd” value was determined as 0.0168 µM under setting [3] and 0.0178 µM under setting [4].

With “GGACCAUAUCAGGAUAUGACUAGCUUCGGCUAGUCAGAAGGGAUGACAUGAGGAUCACCCAUGUGAUCAGGUCC”, the “apparent Kd” value by setting is: under setting [3], 0.0421 µM; under setting [4], 0.0505 µM.

Turning to “CUGGACGUCGUAGGAUAUGUAGGAUAUUCCUACAUGAGGAUCACCCAUGUUGACAUGGAAGAAGGACAGAAGGACGAUGUCCAU”, the “apparent Kd” value by setting is: under setting [1], 0.229 µM; under setting [2], 0.00455 µM.

As to “UGAUAGCACAGAGGAUAUGCGUUGUGUUAUCUCUACAUGAGGAUCACCCAUGUAGAAGGCUGUGCUAUCUAAGUCGGAAACGAU”, the “apparent Kd” value under setting [3] is 0.00557 µM and the “apparent Kd” value under setting [4] amounted to 0.00716 µM.

Regarding “ACCUGACAUGAGGAUCACCCAUGUCAGGAUAUGUACAUCAGGAAAAAAAAACUGAUGUACAGAAGGGACUUGGG”, the “apparent Kd” value under setting [3] came to 0.0224 µM and the “apparent Kd” value under setting [4] was 0.0181 µM.

In the case of “AAAUCAGUAGGAUAUACGAUUUUAUGCUAGAUAGAGGGACCACAUGAGGAUCACCCAUGUAGAAGGACUAGAUA”, the “apparent Kd” value is, setting by setting: under setting [3], 0.0202 µM; under setting [4], 0.0214 µM.

As for “UCAGGCUUCGAGAAGGACAUGAAUCGUAGCAUUGCUACGAUCAUUGAUACAUGAGGAUCACCCAUGUAGGAUAUCGGAGUCUGC”, the “apparent Kd” value was found to be 0.00599 µM under setting [3] and 0.00675 µM under setting [4].

As to “GACUGAUUGUAGAAGGUACUUAAUACUCAUGUAACAUGAGGAUCACCCAUGUAUCACCCAUAUUGUAAGGAUAUACAUAUCUCA”, the “apparent Kd” value is, setting by setting: under setting [1], 0.337 µM; under setting [2], 0.167 µM.

Consider “UGAUAGGACAGAGGAUAUACGUGCUAGAGAUACUAGCAAAAUUUCCUCACAUGAGGAUCACCCAUGUAGAAGGCUGUCCUAUCU”, for which the “apparent Kd” value is, setting by setting: under setting [3], 0.0478 µM; under setting [4], 1.1 µM.

For “UAUAUAUAGUAAGGAUAUGUAUUUAUUUUAUAAACAGAAGGUACUGACAUGAGGAUCACCCAUGUUUUAGUGUGGGCAUGUAGA”, the “apparent Kd” value under setting [3] was determined as 0.0891 µM and the “apparent Kd” value under setting [4] was 0.128 µM.

With “GUACGUGGACAGAAGGCGACAUGAGGAUCACCCAUGUUGGCUCGGGUAUGACCAAUCCGCAUGAUUGAGGAUAUGUCUGCGGGC”, the “apparent Kd” value is 0.00907 µM under setting [3] and 0.0624 µM under setting [4].

Regarding “UUGAACAUAGGAUAUAGUUGUUUGUACAUGAGGAUCACCCAUGUUAGGGAUGUUUUGUUUCUAGAAGGAUGUUGAU”, the “apparent Kd” value is 0.17 µM under setting [3] and 0.0803 µM under setting [4].

Take “CGGCGCUGUCGAGAGGAUAUGCGGUGAUGGACAUGAGGAUCACCCAUGUUAGCGAUAGCAUCACGGUAGAAGGCUCCACAGCCGU”: the “apparent Kd” value is, setting by setting: under setting [1], 0.0318 µM; under setting [2], 0.013 µM.

“AAAAUGAGUCAAGGAUAUCCGAGCAGAAUGCUAGGAGAAGGUGACAUGAGGAUCACCCAUGUCUCUCCGAGCAUGGUAUUCUCA”: the “apparent Kd” value was 0.0271 µM under setting [3] and 0.0319 µM under setting [4].

For the sequence “GUUAAUUAGUGAGGAUAUACAGAGAGUGAAGCUGUAGAAGGCACAUUCCUCAAGACAUGAGGAUCACCCAUGUGAUAAUAAGAU”, the “apparent Kd” value came out at 0.0374 µM under setting [3] and 0.105 µM under setting [4].

Take “UAUUAAUACGAAGGAUAUGGUUACAUGAGGAUCACCCAUGUAUGUAUAUUGAUCUAGAUUUUUAACCAGAAGGUCGUGAGUAAA”: the “apparent Kd” value came to 0.0349 µM under setting [3] and 0.059 µM under setting [4].

For “GGUCCACAUGAGGAUCACCCAUGUUAGGAUAUCUCCUGCCUCCUAAAUGGAAGCAGACAGAGAAGGAACAUCAA”, the “apparent Kd” value is, setting by setting: under setting [3], 0.022 µM; under setting [4], 0.0844 µM.

With “ACCAGGCGAGGAUAUACUUAGAUUUUUUCGUUUAGUCUCGAACAUGAGGAUCACCCAUGUAGAAGGUGCUUCAC”, the “apparent Kd” value reads like this: under setting [3], 0.0499 µM; under setting [4], 0.0427 µM.

Consider “AUGCUUCACACAGGAUAUACAUGAGGAUCACCCAUGUGUCCAAAGUAGCCGACACGAGCUACGUCGUAGAAGGGUGUGAAGCAU”, for which the “apparent Kd” value under setting [3] was 0.0188 µM and the “apparent Kd” value under setting [4] was 0.0873 µM.

Consider “ACAUGAGACUAAGGAUAUGAUGUACCUAUAUGUGACAUGAGGAUCACCCAUGUGGUAAGUAUGAUUCAGAAGGUAGAGAUAUGU”, for which the “apparent Kd” value runs as follows: under setting [1], 0.0987 µM; under setting [2], 0.0326 µM.

“AAUUGACACGUAGGAUAUCGAACUAUAUUAACACGAGAAGGACGUACAUGAGGAUCACCCAUGUUUAAUGGAGUAGAUAAGUUG”: the “apparent Kd” value is, setting by setting: under setting [3], 0.144 µM; under setting [4], 0.283 µM.

Take “AAACAGGGAGGAUAUACAUAGAUCGUCUAACCUAAUUGGUCACAUGAGGAUCACCCAUGUAGAAGGCCCUUAGG”: the “apparent Kd” value is, setting by setting: under setting [3], 0.0246 µM; under setting [4], 0.144 µM.

In the case of “AACAGCUCGUCAGGAUAUAUUUUCUUUUUAUGUAUUUAUGUACAUGAGGAUCACCCAUGUUGUUUGUAGAAGGGACGAGCUGAA”, the “apparent Kd” value came to 0.0201 µM under setting [3] and 0.0167 µM under setting [4].

Turning to “AACUAGUCAGGAUAUACGAACAUGUCAAAAAACAUAAAGGGACAUGAGGAUCACCCAUGUAGAAGGGACUAGCA”, the “apparent Kd” value was 0.177 µM under setting [3] and 0.666 µM under setting [4].

As for “GCCUCACAUGAGGAUCACCCAUGUCAGGAUAUAGGAGGCAGUAGAUAUCCUACCGCCGCUAGAAGGGACUGGCA”, the “apparent Kd” value reads like this: under setting [3], 0.0491 µM; under setting [4], 0.131 µM.

As to “GCUGCGCGAGGAUAUGCGGUUUGUGCUUUGGCCCGUGGCGUACAUGAGGAUCACCCAUGUAGAAGGCGUGUGGG”, the “apparent Kd” value by setting is: under setting [3], 0.0215 µM; under setting [4], 0.0217 µM.

Take “AAUAACAGAGGAUAUACUAUUUUAUGUGUUUAUUGUUUUAAACAUGAGGAUCACCCAUGUAGAAGGCUGAAUGA”: the “apparent Kd” value came out at 0.0376 µM under setting [3] and 0.0544 µM under setting [4].

“CUGCUCCGUGUAGGAUAUGCAUACUCCCACUAUGCAGAAGGACAUGAGGAUCACCCAUGUAUGUUAUUAUCACGUGUAGCGUAC”: the “apparent Kd” value is 0.0287 µM under setting [3] and 0.0729 µM under setting [4].

Regarding “UUUCCCUGUGUGAGGAUAUACUUGUUUGGGUUUUUGUAGAAGGCACAUGAGGAUCACCCAUGUACUCUGUCCUG”, the “apparent Kd” value was 0.0253 µM under setting [3] and 0.0306 µM under setting [4].

Regarding “GUGUACGUAGGAUAUACAUGAGGAUCACCCAUGUGAAUAAGAUAGAAUAAGAUAAAGUGUAGAAGGACGAGUGU”, the “apparent Kd” value by setting is: under setting [3], 0.0373 µM; under setting [4], 0.0305 µM.

For the sequence “CUUUUGUGAGGAUAUCAGUUGUAAAAAAAUAAAAUUACUACUGAGAAGGCACAUGAGGAUCACCCAUGUUCCUC”, the “apparent Kd” value reads like this: under setting [3], 0.035 µM; under setting [4], 0.14 µM.

For the sequence “GGAUUGUGAGGAUAUUAGUUGUACGUCAAUAGACGUAUAAGUGAGAAGGCACAUGAGGAUCACCCAUGUUCCUG”, the “apparent Kd” value is, setting by setting: under setting [3], 0.0227 µM; under setting [4], 0.0807 µM.

Regarding “GCCAUCGCAUGAGGAUAUGCUCGGGUUUCCCGAGCAGAAGGCAUGUCACAAGACAUGAGGAUCACCCAUGUAGUUAAGAUGGCA”, the “apparent Kd” value worked out at 0.19 µM under setting [1] and 0.00998 µM under setting [2].

Take “GGUGCGUUUGUGAGGAUAUGCUGGUCCUUGGUUCGGCAGAAGGCACAUGAGGAUCACCCAUGUGGUGUCGUACC”: the “apparent Kd” value runs as follows: under setting [3], 0.0167 µM; under setting [4], 0.0488 µM.
